Data reported in ChEMBL document CHEMBL1157110, “Hopane-type triterpenes and binaphthopyrones from the scale insect pathogenic fungus Aschersonia paraphysata BCC 11964” (J Nat Prod, 2010).
Where a name gives a salt, the structure may show the parent alone. Active and inactive are the calls of the source. No cut-off for these calls is given here.

Columns and labels:
KB = assay: Cytotoxicity against human KB cells after 45 hrs by resazurin microplate assay; format: functional, cell-based
Vero = assay: Cytotoxicity against african green monkey Vero cells by green fluorescent protein microplate assay; format: cell-based; conditions: Chlorocebus sabaeus
MCF7 = assay: Cytotoxicity against human MCF7 cells after 45 hrs by resazurin microplate assay; format: functional, cell-based; conditions: MCF7, 45 h
Plasmodium falciparum = assay: Antimalarial activity against Plasmodium falciparum K1 after 24 hrs by [G-3H]hypoxanthine uptake assay; format: functional, organism-based; conditions: K1, 24 h
Method in brief: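 Multidrug-resistant K1 strain, microculture radioisotope technique. Samples dissolved in DMSO as a 10 mg/mL stock, then diluted with water before testing. IC50 reported.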

NCI-H187 = assay: Cytotoxicity against human NCI-H187 cells after 45 hrs by resazurin microplate assay; format: functional, cell-based; conditions: NCI-H187, 45 h
[1] = test system: Mycobacterium tuberculosis; assay: Antituberculosis activity against Mycobacterium tuberculosis; format: functional, organism-based

Compound	IC50 (KB)	IC50 (Vero)	IC50 (MCF7)	IC50 (Plasmodium falciparum)	IC50 (NCI-H187)	Activity [1]
CC(C)C1=C2CC[C@]3(C)[C@H]([C@H](O)C[C@@H]4[C@@]5(C)CCCC(C)(C)[C@@H]5CC[C@]43C)[C@@]2(C)CC1	> 118 µM	> 118 µM	> 118 µM	> 23 µM	> 118 µM	inactive
CC(C)C1=C2CC[C@]3(C)[C@H]([C@H](O)C[C@@H]4[C@@]5(C)CCCC(C)(C)[C@@H]5[C@@H](O)C[C@]43C)[C@@]2(C)CC1	> 113 µM	> 113 µM	> 113 µM	15 µM	> 113 µM	inactive
C[C@H]1[C@@H](O)O[C@@H]2O[C@@]3(C)CC[C@H]4[C@H](C)CC[C@@H]1[C@@]24OO3 [ARTENIMOL]				0.0046 µM		
CC1Cc2cc3c(-c4c(O)cc(O)c5c(O)c6c(cc45)CC(C)OC6=O)c(O)cc(O)c3c(O)c2C(=O)O1 (centres undefined) [ASCHERNAPHTHOPYRONE A]	17 µM	> 96 µM	87 µM	7.3 µM	4.5 µM	inactive
CC1Cc2cc3cc(O)c(-c4c(O)cc5cc6c(c(O)c5c4O)C(=O)OC(C)C6)c(O)c3c(O)c2C(=O)O1 (centres undefined) [ASCHERNAPHTHOPYRONE B]	> 96 µM	52 µM	79 µM	> 19 µM	95 µM	inactive
COc1cccc2c1C(=O)c1c(O)c3c(c(O)c1C2=O)C[C@@](O)(C(=O)CO)C[C@@H]3O[C@H]1C[C@H](N)[C@H](O)[C@H](C)O1 [DOXORUBICIN HYDROCHLORIDE]					0.086 µM	
Cc1c2ccncc2c(C)c2c1[nH]c1ccccc12 [ELLIPTECINE]		3.8 µM			1.5 µM	
CC(C)C1=C2CC[C@]3(C)[C@H](CC[C@@H]4[C@@]5(C)CCCC(C)(C)[C@@H]5[C@@H](O)C[C@]43C)[C@@]2(C)CC1 [ZEORININ]	> 118 µM	> 118 µM	> 118 µM	> 23 µM	> 118 µM	inactive
